Data taken from ChEMBL document CHEMBL1137992, “Long hydrocarbon chain keto diols and diacids that favorably alter lipid disorders in vivo” (J Med Chem, 2004).

Tests used:
Rattus norvegicus [1] = assay: Percentage change of non-HDL cholesterol levels in obese female Zucker rats after 1 week of pre-treatment at a dose of 100 mg/kg/day; format: functional
How it was run: (§1)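 Female Zucker fatty rats [Crl:(Zuc)-faBR], 10–12 weeks old (400–500 g), acclimated 7 days and fed rodent chow. Dosed once daily by oral gavage in 20% EtOH/80% PEG-200 (v/v), at 0.25% of body weight, for 2 weeks. Blood taken after a 6-h fast: orbital plexus before dosing and at day 7, cardiac puncture at day 14. Serum lipoprotein cholesterol measured by Superose 6 gel filtration with on-line cholesterol detection. Values are % change from pretreatment, mean ± SEM.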

Rattus norvegicus [2] = assay: Percentage change of HDL cholesterol levels in obese female Zucker rats after 2 weeks of pre-treatment at a dose of 100 mg/kg/day; format: functional
How it was run: (§2)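 Obese female Zucker fatty rats were gavaged once daily with 30 or 100 mg/kg/day in 20% EtOH/80% PEG-200 for 2 weeks. Sera were collected after a 6 h fast, before dosing, at 1 week (orbital plexus) and at 2 weeks (cardiac puncture). HDL-C was total cholesterol multiplied by HDL area fraction from gel-filtration lipoprotein profiles. Reported as % change from pretreatment ± SEM.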

Rattus norvegicus [3] = assay: Percentage change of triglycerides in obese female Zucker rats after 1 week of pre-treatment at a dose of 100 mg/kg/day; format: functional; how it was run: as §1
Rattus norvegicus [4] = assay: Percentage change of non-HDL cholesterol levels in obese female Zucker rats after 2 weeks of pre-treatment at a dose of 100 mg/kg/day; format: functional; how it was run: as §1
Rattus norvegicus [5] = assay: Percentage change of triglycerides in obese female Zucker rats after 2 weeks of pre-treatment at a dose of 100 mg/kg/day; format: functional; how it was run: as §1
Rattus norvegicus [6] = assay: Percentage change of HDL cholesterol levels in obese female Zucker rats after 1 week of pre-treatment at a dose of 100 mg/kg/day; format: functional; how it was run: as §2
[7] = Concentration required for inhibition of lipid synthesis in primary cultures of rat hepatocytes; format: functional, cell-based; conditions: Hepatocyte
How it was run: (§3)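 Primary hepatocytes from male Sprague-Dawley rats (Seglen isolation), plated at 1.5×10^5 cells/cm² on collagen in serum-containing DMEM, switched to serum-free medium after 4 h, grown overnight to monolayers. Cells incubated 4 h with 0.25 μCi [1-14C]acetate/well (1 Ci/mol final) plus 0, 1, 3, 10, 30, 100 or 300 μM compound. Lipids extracted into scintillant and counted; IC50 taken from lipid synthesis rates.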

Rattus norvegicus [8] = assay: Percentage change of non-HDL cholesterol levels in obese female Zucker rats after 2 weeks of pre-treatment at a dose of 30 mg/kg/day; format: functional; how it was run: as §1
Rattus norvegicus [9] = assay: Percentage change of non-HDL cholesterol levels in obese female Zucker rats after 1 week of pre-treatment at a dose of 30 mg/kg/day; format: functional; how it was run: as §1
[10] = Concentration required for inhibition of lipid synthesis in primary cultures of rat hepatocytes; value ranges from 100-300 uM; format: functional, cell-based; conditions: Hepatocyte; how it was run: as §3
Rattus norvegicus [11] = assay: Percentage change of triglycerides in obese female Zucker rats after 1 week of pre-treatment at a dose of 30 mg/kg/day; format: functional; how it was run: as §1
Rattus norvegicus [12] = assay: Percentage change of triglycerides in obese female Zucker rats after 2 weeks of pre-treatment at a dose of 30 mg/kg/day; format: functional; how it was run: as §1
Rattus norvegicus [13] = assay: Percentage change of HDL cholesterol levels in obese female Zucker rats after 1 week of pre-treatment at a dose of 30 mg/kg/day; format: functional; how it was run: as §2
Rattus norvegicus [14] = assay: Percentage change of HDL cholesterol levels in obese female Zucker rats after 2 weeks of pre-treatment at a dose of 30 mg/kg/day; format: functional; how it was run: as §2
[15] = Concentration required for inhibition of lipid synthesis in primary cultures of rat hepatocytes at 300 uM; not active; format: functional; conditions: Hepatocyte; how it was run: as §3
[16] = Concentration required for inhibition of lipid synthesis in primary cultures of rat hepatocytes; value ranges from 3-10 uM; format: functional, cell-based; conditions: Hepatocyte; how it was run: as §3
Rattus norvegicus [17] = assay: Percentage change of non-HDL cholesterol levels in obese female Zucker rats after 1 week of treatment at a dose of 100 mg/kg/day; format: functional; conditions: in the assay text read “30 mg/kg/day” for “100 mg/kg/day”; how it was run: as §1
Rattus norvegicus [18] = assay: Percentage change of non-HDL cholesterol levels in obese female Zucker rats after 1 week of pre-treatment at a dose of 59 mg/kg/day; format: functional; how it was run: as §1
Rattus norvegicus [19] = assay: Percentage change of non-HDL cholesterol levels in obese female Zucker rats after 2 weeks of pre-treatment at a dose of 59 mg/kg/day; format: functional; how it was run: as §1
Rattus norvegicus [20] = assay: Percentage change of triglycerides in obese female Zucker rats after 2 weeks of pre-treatment at a dose of 59 mg/kg/day; format: functional; how it was run: as §1
Rattus norvegicus [21] = assay: Percentage change of triglycerides in obese female Zucker rats after 1 week of pre-treatment at a dose of 59 mg/kg/day; format: functional; how it was run: as §1
Rattus norvegicus [22] = assay: Percentage change of HDL cholesterol levels in obese female Zucker rats after 1 week of pre-treatment at a dose of […]; format: functional
Rattus norvegicus [23] = assay: Percentage change of HDL cholesterol levels in obese female Zucker rats after 2 weeks of pre-treatment at a dose of 59 mg/kg/day; format: functional

| Structure (SMILES) | Change (Rattus norvegicus [1]) | Change (Rattus norvegicus [2]) | Change (Rattus norvegicus [3]) | Change (Rattus norvegicus [4]) | Change (Rattus norvegicus [5]) | Change (Rattus norvegicus [6]) | IC50 [7] | further results |
| --- | --- | --- | --- | --- | --- | --- | --- | --- |
| CC(C)(CO)CCCC(=O)CCCC(C)(C)CO | -22% | 2% | -31% | 28% | 10% | 24% | 27 µM | – |
| Cc1ccc(C(C)(CO)CCCCC(=O)CCCCC(C)(CO)c2ccc(C)cc2)cc1 (stereo unspecified) | – | – | – | – | – | – | – | Change (Rattus norvegicus [8]): 46%; Change (Rattus norvegicus [9]): 61%; IC50 [10]: < 300 µM; Change (Rattus norvegicus [11]): 15%; Change (Rattus norvegicus [12]): 0%; Change (Rattus norvegicus [13]): -3%; Change (Rattus norvegicus [14]): -2% |
| Cc1ccc(C(C)(CCCCC(=O)CCCCC(C)(C(=O)O)c2ccc(C)cc2)C(=O)O)cc1 (stereo unspecified) | – | – | – | – | – | – | – | Change (Rattus norvegicus [8]): 47%; Change (Rattus norvegicus [9]): 0%; IC50 [10]: < 300 µM; Change (Rattus norvegicus [11]): -11%; Change (Rattus norvegicus [12]): 12%; Change (Rattus norvegicus [13]): 0%; Change (Rattus norvegicus [14]): 10% |
| CC(C)(CO)CCCCCC(=O)CCCCC(C)(C)CO | -70% | 78% | -85% | -78% | -87% | 78% | 2 µM | – |
| CCCCCCCCCCCCCCSCC(=O)O [TETRADECYLTHIOACETIC ACID] | – | – | – | – | – | – | 43 µM | – |
| CC(C)(CO)CCCCCC(=O)CCCCCC(C)(C)CO | -91% | – | -92% | -88% | -92% | 77% | 3 µM | – |
| CC(C)OC(=O)C(C)(C)Oc1ccc(C(=O)c2ccc(Cl)cc2)cc1 [FENOFIBRATE] | 19.8% | -14% | 6% | 11.6% | -8% | -41% | – | – |
| CC(CO)(CCCCC(=O)CCCCC(C)(CO)c1ccccc1)c1ccccc1 (stereo unspecified) | – | – | – | – | – | – | – | Change (Rattus norvegicus [8]): 31%; Change (Rattus norvegicus [9]): -30%; IC50 [10]: < 300 µM; Change (Rattus norvegicus [11]): -25%; Change (Rattus norvegicus [12]): 21%; Change (Rattus norvegicus [13]): 0%; Change (Rattus norvegicus [14]): -27% |
| CC(C)(CO)Cc1cccc(C(=O)c2cccc(CC(C)(C)CO)c2)c1 | -14% | -11% | -29% | -5% | -8% | 1% | 52 µM | – |
| CC(C)(CCCCCCC(=O)CCCCCCC(C)(C)C(=O)O)C(=O)O | – | – | – | – | – | – | 9 µM | – |
| CC(C)(CCCCC(=O)CCCC(C)(C)C(=O)O)C(=O)O | – | – | – | – | – | – | 8 µM | Change (Rattus norvegicus [8]): 93%; Change (Rattus norvegicus [9]): -17%; Change (Rattus norvegicus [11]): -2%; Change (Rattus norvegicus [12]): 23%; Change (Rattus norvegicus [13]): 7%; Change (Rattus norvegicus [14]): 4% |
| CC(CCCC(=O)CCCC(C)(C(=O)O)c1ccccc1)(C(=O)O)c1ccccc1 (stereo unspecified) | 36% | 12% | 10% | 65% | 27% | -4% | – | inhibition at 300 µM [15]: < 50% |
| CC(C)(CCCCCC(=O)CCCCC(C)(C)C(=O)O)C(=O)O | -30% | 72% | -65% | -51% | -62% | 240% | 3 µM | – |
| CC(C)(CO)CCCCC(=O)CCCCC(C)(CO)c1ccccc1 (stereo unspecified) | – | – | – | – | – | – | 1 µM | Change (Rattus norvegicus [8]): -8%; Change (Rattus norvegicus [9]): 17%; Change (Rattus norvegicus [11]): 18%; Change (Rattus norvegicus [12]): -8%; Change (Rattus norvegicus [13]): -18%; Change (Rattus norvegicus [14]): -5% |
| CC(CO)(CCCCCC(=O)CCCCCC(C)(CO)c1ccccc1)c1ccccc1 (stereo unspecified) | 29% | 10% | 24% | 9% | 1% | 2% | 93 µM | – |
| CC(C)(CCCCCCCC(=O)CCCCCCCC(C)(C)C(=O)O)C(=O)O | -81% | 86% | -85% | -45% | -63% | 44% | 5 µM | – |
| CC(CCCCC(=O)CCCCC(C)(C(=O)O)c1ccccc1)(C(=O)O)c1ccccc1 (stereo unspecified) | 36% | 45% | -36% | 79% | -8% | 43% | – | inhibition at 300 µM [15]: < 50% |
| CC(C)(CO)CCCCC(=O)CCCC(C)(C)CO | -26% | 48% | -40% | 4% | -12% | 47% | – | IC50 [16]: < 10 µM |
| CC(C)Cc1ccc(C(C)(CO)CCCCC(=O)CCCCC(C)(CO)c2ccc(CC(C)C)cc2)cc1 (stereo unspecified) | 27% | 6% | -10% | 34% | -15% | -5% | – | inhibition at 300 µM [15]: < 50% |
| CC(C)(CO)CCCCCCC(=O)CCCCCCC(C)(C)CO | – | – | – | – | – | – | 2 µM | Change (Rattus norvegicus [17]): -50% |
| CC(CO)(CCCC(=O)CCCC(C)(CO)c1ccccc1)c1ccccc1 (stereo unspecified) | -18% | -11% | -20% | -32% | -17% | -14% | – | IC50 [10]: < 300 µM |
| CC(C)(Cc1cccc(C(=O)c2cccc(CC(C)(C)C(=O)O)c2)c1)C(=O)O | – | – | – | – | – | – | – | Change (Rattus norvegicus [18]): -43%; Change (Rattus norvegicus [19]): 34%; Change (Rattus norvegicus [20]): 7%; Change (Rattus norvegicus [21]): -24%; Change (Rattus norvegicus [22]): 2%; Change (Rattus norvegicus [23]): 7% |
| CC(C)Cc1ccc(C(C)(CCCCC(=O)CCCCC(C)(C(=O)O)c2ccc(CC(C)C)cc2)C(=O)O)cc1 (stereo unspecified) | -40% | 62% | -63% | -44% | -66% | 11% | – | IC50 [10]: < 300 µM |
